Assay outcomes from PubChem BioAssay.
Fh CTSL1 inh: cathepsin L1 inhibition, PFM18AAP counter-screen. recombinant F. hepatica cathepsin L1, Z-Leu-Arg-MCA fluorescence. inhibition, % at 5.96 µM. 300,000 tested, 0.49% active. AID 1906;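 active means inhibition above the mean of all tested compounds plus 3 SD, set per screening campaign, cut at about 17% in these data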;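 further: 0% = plate median of test compound wells and 100% = 1 µM Z-Phe-Ala-diazomethylketone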
HKDC1 inhibitor: blocks human hexokinase HKDC1 activity; Q2TB90; recombinant HKDC1, G6PDH/diaphorase resazurin coupled fluorescence; inhibition, % at 20 µM; 340,000 tested, 0.16% active; AID 493160;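 active means inhibition above about 35% when tested at 20 µM, limit read from the data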;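 further: plate controls were DMSO wells with enzyme for no effect and DMSO wells lacking enzyme for full effect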
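Material: recombinant HKDC1 hexokinase; Amount: HKDC1 at 5 µg/mL; Medium: Tris pH 8.0 buffer with MgCl2, Tween-20, BSA, BME; Schedule: 90 min reaction incubation at room temperature, dark; Technique: coupled resazurin fluorescence, excitation 525 nm, emission 613 nm.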
Diaph act CS: counter-screen for diaphorase-based assays: diaphorase activators and chemical reducers | Diaphorase/resazurin coupled assay, resorufin fluorescence, 16 min; hits give high values; 1 = vehicle wells, 0 = NADH-free wells | activation factor at 20 µM | 190,000 tested, 0.005% active | AID 1229;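 active means diaphorase activity raised at least twofold by the compound at 20 µM; inactive means activation factor below 2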
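test system = bacterial diaphorase enzyme (C. kluyveri) | quantity = enzyme 0.07 U/mL final | reagent = NADH substrate 0.114 mM plus resazurin dye 0.1 mM, final | incubation = 16 min enzyme reaction, ambient temperature | buffer or medium = HEPES pH 7.4 buffer with MgCl2 and Tween 20 | signal = fluorescence of resorufin, 544 nm excitation, 590 nm emission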
Diaphorase inh: inhibits diaphorase or chemically oxidizes, flagging diaphorase assay artifacts; diaphorase resazurin-to-resorufin fluorescence, NADH, 16 min; bacterial (C. kluyveri) enzyme, not human; inhibition, % at 20 µM; 190,000 tested, 0.69% active;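 active means primary screen inhibition at 20 µM above a set limit, cut at about 50% in these data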;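 further: plate controls were DMSO with full reaction for no effect and wells lacking NADH for full effect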
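Assay system: diaphorase enzyme from Clostridium kluyveri; Input: enzyme working solution with 0.14 U/mL diaphorase; Timing: 16 min at room temperature; Technique: resorufin fluorescence, excitation 544 nm, emission 590 nm; Benchmarks: positive control minus NADH, DMSO neutral control.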
ATG4B inhibitor: ATG4B (human) cysteine protease inhibition; Q9Y4P1; ATG4B cleavage of LC3-PLA2, NBD-HPC fluorescence, 1 h; inhibition, % at 8.33 µM; 340,000 tested, 0.51% active; in the data active means inhibition above about 40%
Target sequence (Q9Y4P1 whole entry, looked up): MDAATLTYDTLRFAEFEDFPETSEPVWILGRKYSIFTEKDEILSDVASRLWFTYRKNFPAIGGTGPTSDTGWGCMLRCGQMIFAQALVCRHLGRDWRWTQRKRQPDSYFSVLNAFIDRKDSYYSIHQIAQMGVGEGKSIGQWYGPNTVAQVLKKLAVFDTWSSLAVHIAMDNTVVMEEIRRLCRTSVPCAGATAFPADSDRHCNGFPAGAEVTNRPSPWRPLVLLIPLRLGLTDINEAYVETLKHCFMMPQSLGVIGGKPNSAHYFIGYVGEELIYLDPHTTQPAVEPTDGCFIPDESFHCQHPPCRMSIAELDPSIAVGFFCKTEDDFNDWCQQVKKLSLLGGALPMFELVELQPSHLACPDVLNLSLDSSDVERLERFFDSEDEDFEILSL
The depositor's hits bear a star; nt = no result shown. This is a sample that favours compounds with a hit; in the whole collection about 1.4% have one here.

SMILES | Fh CTSL1 inh | HKDC1 inhibitor | Diaph act CS | Diaphorase inh | ATG4B inhibitor
CC[C@]1(C(=O)OC)[C@H]2C(=O)N(C)C(=O)[C@H]2[C@H]2CN(C)C(=NC3CCCCC3)N21 | nt | -5.8 | nt | nt | 3.3
O=C1C2C3C=CC(CC3)C2C(=O)N1c1ccccc1[N+](=O)[O-] (stereo not given) | 18.7* | -1.9 | 1.1 | -6.0 | 4.2
CC(C)CC1NC(=O)N(CC(=O)Nc2cc(S(=O)(=O)N3CCOCC3)ccc2Cl)C1=O (stereo not given) | nt | -0.7 | nt | nt | 3.9
CCCOc1ccc(CNC(=O)C2CCN(C(=O)N3CCOc4ccccc43)CC2)cc1 | -1.0 | -3.1 | nt | nt | -4.4
Cc1c(C)n(Cc2ccc(F)cc2)c2ccc(C(=O)NCCCN3CCOCC3)cc12 | 1.5 | -4.5 | nt | nt | -5.8
O=C1C=C(Nc2ccccc2O)c2ccccc2C1=O | 22.4* | 23.6 | 0.8 | 15.8 | 10.9
COc1ccc(/C=N/n2c(-c3n[nH]c4c3CCC4)n[nH]c2=S)cc1OC | -2.9 | 12.8 | 0.4 | 63.1* | -7.5
C=CCn1c2ccccc2c2nnc(SCCCn3c(=O)[nH]c4ccccc43)nc21 | nt | 31.9 | 0.4 | 57.3* | 36.4
COc1ccc(S(=O)(=O)N(C)C[C@@H]2Oc3c(NS(C)(=O)=O)cccc3C(=O)N([C@@H](C)CO)C[C@H]2C)cc1 | nt | -6.1 | nt | nt | -4.6
COc1ccc(NC(=O)COC(=O)C(CC(C)C)N2C(=O)C3CC=CCC3C2=O)cc1Cl (stereo not given) | 52.4* | -10.9 | 0.7 | 27.1 | -0.6
Cc1cccc(Cn2ncc(Cl)c(Cl)c2=O)c1 | 1.9 | -4.6 | 0.8 | 16.2 | 0.0
COc1ccc(C(=O)O/N=C/c2ccc(S(=O)(=O)c3ccc(Cl)cc3)nc2)cc1 | -7.7 | -3.2 | nt | nt | -2.0
CCOc1ccc(S(=O)(=O)N2CCC(C(=O)NCc3ccncc3)CC2)cc1C | 4.8 | -3.7 | nt | nt | -3.1
CCOc1ccc(-c2nnc(SCC(=O)N3CCNC3=O)o2)cc1 | nt | -3.2 | nt | nt | -11.3
O=C(CSc1nnnn1-c1ccccc1)CSc1nnnn1-c1ccccc1 | 22.1* | -6.5 | 0.8 | 21.2 | -5.2
CCCN1Cc2cccc(C(=O)NCc3cccs3)c2C1=O | 17.7* | -2.3 | 0.9 | 14.8 | -15.1
CCC(CO)Oc1cc(NC(=O)c2ccccc2[N+](=O)[O-])c2ncn(C(C)C)c2c1 (stereo not given) | nt | 7.8 | nt | nt | -15.8
N#Cc1nc(N2CCCCC2)nc(N2CCOCC2)n1 | 75.9* | -8.9 | 0.8 | 20.3 | 6.5
Nc1c(C(=O)NC2CCCC2)c2nc3ccccc3nc2n1N | 1.8 | 8.2 | 0.5 | 50.3* | -29.5
O=C(C1CC(=O)N(C2CCCCC2)C1)N1CCN(c2cccc(C(F)(F)F)c2)CC1 (stereo not given) | -0.1 | -2.3 | nt | nt | -3.7
COc1ccc(/C=N/n2c(-c3cccs3)n[nH]c2=S)cc1 | 5.6 | 3.6 | 0.4 | 64.3* | -2.8
Cc1ccccc1NC(=S)Nc1cccc2cnccc12 | 1.8 | 13.4 | 0.5 | 52.1* | -5.4
Cc1cc(C(=O)N/N=C/c2cccc([N+](=O)[O-])c2O)n[nH]1 | 1.4 | 1.6 | 0.5 | 50.2* | 2.3
CCS(=O)(=O)CCSc1nc2ccccc2s1 | 0.3 | 9.2 | 0.9 | 12.4 | -1.1
CCC(C)Sc1cc(C)c(C#N)c2nc3ccccc3n12 (stereo not given) | 2.4 | 4.0 | 0.5 | 51.7* | -8.2
SMILES | Fh CTSL1 inh | HKDC1 inhibitor | Diaph act CS | Diaphorase inh | ATG4B inhibitor
CC1=[N+](C)c2c(ccc3cccnc23)C1(C)C | nt | 10.4 | 0.3 | 65.4* | -3.3
CCn1c(SCC(=O)N(C)CC(=O)Nc2ccc(F)c(F)c2F)nnc1-c1ccco1 | -2.3 | -6.8 | nt | nt | 4.5
Cc1ccccc1-c1nc2c3ccccc3nc(=S)n2[nH]1 | 1.4 | -16.2 | nt | nt | 4.7
Cc1cccn2c(=O)c3cc(C#N)c(=NC(=O)c4ccccc4)n(Cc4ccco4)c3nc12 | 6.8 | 23.8 | nt | nt | 3.7
CCOc1ccc2ccc(OCC)c(/C=N/n3cnnc3)c2c1 | 5.8 | 14.2 | nt | nt | -21.2
Oc1ccc(/C=N/Nc2cc(N3CCOCC3)nc(N3CCOCC3)n2)cc1O | -0.3 | 9.3 | 0.4 | 63.7* | -8.0
N#Cc1c(-c2ccccc2)[nH]c(=S)[nH]c1=O | 3.1 | 5.1 | 0.5 | 50.8* | 0.2
CCN1C/C(=C\c2cccc([N+](=O)[O-])c2)C(=O)/C(=C/c2cccc([N+](=O)[O-])c2)C1 | nt | 42.5* | 1 | 2.5 | -7.5
Cc1ccc2c(c1)C(O)(CC(=O)/C=C/C=C/c1ccccc1)C(=O)N2 (stereo not given) | 21.1* | -6.7 | 0.9 | 6.2 | 28.6
O=C(c1cc(Br)ccc1O)N1CCN(S(=O)(=O)Cc2ccccc2)CC1 | nt | 4.2 | nt | nt | -6.7
O/N=C/c1ccc2cccc(OCc3ccccc3)c2n1 | 0.9 | 6.6 | nt | nt | -1.7
Cc1ccc(S(=O)(=O)CC(=O)N2CC(C)OC(C)C2)cc1 (stereo not given) | 1.1 | -1.7 | nt | nt | -9.3
O=C(c1ccccc1)c1nccc2ccccc12 | -5.8 | 7.9 | 0.6 | 43.7 | -2.0
Oc1ccc2ccccc2c1C=Nc1ccc(Cl)cn1 | 0.5 | 20.6 | 0.4 | 61.5* | 3.8
CSCC[C@H](Nc1ncnc2sc(C)c(C)c12)C(=O)O | 19.4* | 2.0 | 0.8 | 20.8 | 6.7
Cc1ccc(-c2c3c([nH]c(=S)c2C#N)CCCC3)o1 | 8.8 | 1.6 | 0.5 | 50.6* | 2.5
CNC(=S)N1N=C(c2ccc(C)cc2)CC1c1ccc(Br)cc1 (stereo not given) | -2.7 | -1.4 | 0.9 | 10.4 | -6.3
O=C1S/C(=C/c2ccc(N3CCOCC3)o2)C(=O)N1Cc1ccc(F)cc1 | 3.8 | -1.4 | 0.7 | 28.5 | -2.5
CN(Cc1ccccc1)CC(O)COc1ccc(CNCc2nccn2C)cc1 (stereo not given) | 17.7* | -9.0 | 1.3 | -29.8 | 22.8
COc1ccc2nc(-c3ccco3)c(-c3ccco3)nc2c1 | 10.9 | 26.5 | 0.2 | 78.4* | 15.0
CC(C)C[C@H](NC(=O)C1(c2ccccc2)CCN(C(=O)OC(C)(C)C)CC1)C(=O)N1CCC[C@H]1C(=O)O | 41.2* | -2.3 | nt | nt | -1.5
CC(C)C[C@H](NC(=O)OC(C)(C)C)C(=O)N[C@@H](CO)[C@H](O)[C@@H]1C[C@@H]1C(=O)NC1CCCCC1 | 32.9* | 0.3 | nt | nt | 5.0
CCC(C)(C)n1nnnc1C(c1cc2cc(C)ccc2[nH]c1=O)N1CCCc2ccccc21 (stereo not given) | 3.6 | 13.8 | 0.3 | 69.6* | -1.4
Cc1cc(/C=c2\sc3nc4ccccc4n3c2=O)c(C)n1-c1ccc(C(=O)O)cc1 | nt | 5.7 | 0.7 | 32.3 | 8.0
O=C1C(Nc2ccccc2)=C(N2CCCCC2)C(=O)c2ccccc21 | 49.5* | 13.6 | 0.8 | 22.9 | -1.7
CC(C)N1CCN(Cc2nc(-c3ccccc3)cs2)CC1CCO (stereo not given) | 20.3* | -8.8 | 0.7 | 26.3 | 9.3
CCCCNC(=O)C1CC(=O)N(CCc2ccc(C)cc2)C1 (stereo not given) | 3.2 | -4.3 | nt | nt | -3.1
CC1CCCCN1c1nnc(NC(=O)Cn2c(=O)oc3ccccc32)s1 (stereo not given) | 3.7 | -0.1 | 0.4 | 62.5* | -12.3
